Rows were chosen to be rich in hits. Some 4.5% of all compounds tested hit in one or more screens of this group.
HCV NS3 hel inh – blocks Hepatitis C virus NS3 helicase unwinding; NS3 helicase DNA unwinding, Cy5 molecular beacon fluorescence; inhibition, % at 10.9 µM; actives 0.56% (n = 290,000);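 active = inhibition above the mean of all tested compounds plus 3 SD, set per campaign, cut at about 35% in these data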
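Test system: hepatitis C virus NS3 helicase domain fragment enzyme. Also added: annealed dual-labelled DNA beacon duplex, ATP-started. Timing: 60 min unwinding reaction at 25 °C after ATP addition. Technique: Cy5 fluorescence. Measure: % inhibition of unwinding.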
XBP1 UPR activ – activators of adaptive arm of unfolded protein response (XBP1). CHO-XBP1 luciferase reporter, IRE1-XBP1 UPR activation, luminescence; percent of tunicamycin response, DMSO as zero. AID 463104. actives 0.33% (n = 330,000). activation, % at 20 µM;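 active = versus positive control, 20 µM dose yields 30% or more activation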
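Material: IRE1-XBP1 luciferase reporter CHO line / Quantity: one thousand reporter cells per well / Buffer or medium: F12 with 10% serum / Compound: 20 µM single concentration, DMSO 1% / Times: 6 h treatment, 37 °C / Detection: Steady-Glo luciferase glow luminescence, 10 min after reagent addition / Benchmarks: tunicamycin high, DMSO low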
CHOP inhibitor – blocks CHOP induction under ER stress. CHO-K1 CHOP-promoter luciferase, tunicamycin-induced, 15-18 h. inhibition, % at 10 µM. actives 3.8% (n = 220,000). AID 2732;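 active = compounds that reduced the stress-induced luciferase reporter signal by more than about 70% of percent inhibition, limit read from the data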
M18AAP inhibitor – PfM18AAP enzyme inhibition; inhibition, % at 7.35 µM; recombinant PfM18AAP, H-Glu-NHMec fluorogenic cleavage; actives 1.2% (n = 290,000);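 active = inhibition above the campaign mean inhibition over all tested compounds plus 3 SD, cut at about 28% in these data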
p97 inhibitor – blocks human p97 ATPase activity; inhibition, % at 8 µM; actives 0.42% (n = 220,000); P55072; recombinant p97 ATPase, Kinase-Glo ATP luminescence, 3 h; in the data active = inhibition above about 15%
UPR CHOP act – apoptotic UPR (CHOP) activation | CHO-CHOP luciferase reporter, luminescence; percent of tunicamycin response over DMSO baseline | activation, % at 10 µM | actives 0.34% (n = 330,000);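 active = at 10 µM dose, activation of 40% or more, normalized to positive control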
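Assay system: CHO-CHOP cells, stable luciferase reporter of PERK-eIF2a-CHOP signalling / Buffer or medium: F12 plus 10% serum / Compound dosing: one dose, 10 µM in 0.5% DMSO / Times: 6 h compound treatment, 37 °C / Technique: luciferase luminescence / Read-out: % reporter activation, DMSO baseline versus tunicamycin full activation / Benchmarks: tunicamycin and DMSO controls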
A number is an active result; i = inactive; nt = no result shown.

SMILES	HCV NS3 hel inh	XBP1 UPR activ	CHOP inhibitor	M18AAP inhibitor	p97 inhibitor	UPR CHOP act
COc1cccc(NP(=O)(Oc2ccccc2Cl)Oc2ccccc2Cl)c1	i	i	91.0	i	i	i
C=CCc1cc(C=C2C(=O)N(C)C(=O)N(C)C2=O)cc(OCC)c1OCc1ccccc1	i	i	88.5	i	i	i
CNC(=O)Oc1cccc(-c2cn3cc(OC(=O)NC)ccc3n2)c1	i	nt	i	31.0	i	nt
CCC(=O)N1N=C2C3CCN(CC3)C2C1c1ccc(C)cc1 (configuration not stated)	i	i	i	i	i	i
C[C@]12Cc3cn4c(nc3C=C1CCC1C2CC[C@@]2(C)[C@H]1CC[C@@]2(O)C#N)nc1ccccc14 (some centres not stated)	nt	nt	i	nt	nt	nt
CCCn1c(C)c(C(=O)c2ccc3ccccc3c2)c2ccccc21	nt	nt	i	nt	nt	nt
CC(C)Oc1cc(-n2c(=S)[nH]c3ccccc3c2=O)c(Cl)cc1Cl	i	i	82.6	i	i	i
CN1C(=O)/C(=C\c2ccc(Br)s2)C(=O)NC1=S	i	nt	nt	i	nt	nt
CC1(C)CN=C(Nc2ccc(F)c(F)c2)S1	i	i	81.9	i	i	i
Cc1nc2ccsc2c(=O)n1-c1ccccc1Cl	nt	i	nt	nt	nt	i
CCCCCCCCCCCCCC(=O)O[C@@H]1[C@@H](C)[C@@]2(O)[C@@H](C=C(CO)C[C@@]3(O)C(=O)C(C)=C[C@@H]23)C2C(C)(C)[C@@]21OC(C)=O (some centres not stated)	nt	nt	i	nt	nt	nt
CC(C)CCCn1c(O)c(/C=C2/C=CC=N2)c(=O)[nH]c1=O	i	i	85.1	i	i	i
Clc1ccc2c(c1)C(c1ccccc1Cl)=NCc1nnc(N3CCN(CCSc4ccccc4)CC3)n1-2	i	i	i	i	i	i
O=C(O)c1cccc2c1NC(c1cccc([N+](=O)[O-])c1)C1CC(Sc3ccccc3[N+](=O)[O-])C(Cl)C21 (configuration not stated)	i	i	i	i	i	i
CN1CCN(c2ccc(N)c(N3CCN(C)CC3)c2)CC1	i	i	i	29.8	i	i
CNC(=O)Oc1ccc(-c2cn3cc(Cl)ccc3n2)cc1	i	i	i	i	i	i
CCc1ccc(-n2c(O)c(C(C)=O)c(=O)[nH]c2=O)cc1 (tested in a mixture with another compound)	i	i	i	i	i	i
O=C1NC(=S)NC(=O)C1=Cc1cccc2cc3ccccc3cc12	i	nt	107.8	i	i	nt
COc1cc(-n2c(=S)[nH]c3ccccc3c2=O)c(Cl)cc1Cl	i	i	i	i	i	i
O=c1[nH]c(=O)n(CC2CCCO2)c(O)c1/C=C1\C=Nc2ccccc21 (configuration not stated)	i	i	i	i	i	i
CCOP(=O)(OCC)C(NC(=O)CN1C(=O)c2ccccc2S1(=O)=O)C(Cl)(Cl)Cl (configuration not stated)	i	i	i	i	i	i
Clc1ccc2c(c1)C(c1ccccc1Cl)=NCc1nnc(N3CCN(CCOc4ccccc4)CC3)n1-2	i	i	88.3	i	i	i
O=C(O)c1ccc2c(c1)C1C(Cl)C(Sc3ccccc3[N+](=O)[O-])CC1C(c1cccc([N+](=O)[O-])c1)N2 (configuration not stated)	i	nt	81.2	i	15.1	nt
CC(C)CCOP(N)(=O)Oc1ccccc1Cl (configuration not stated)	i	i	nt	i	nt	i
CC(O)C(C)OC(=O)[C@@H]1C[C@@H]2c3cccc4c3c(cn4C(C)C)C[C@H]2N(C)C1 (some centres not stated)	nt	nt	i	nt	nt	nt
SMILES	HCV NS3 hel inh	XBP1 UPR activ	CHOP inhibitor	M18AAP inhibitor	p97 inhibitor	UPR CHOP act
O=C(CNC(=O)c1ccc(Br)cc1)Nc1ccc(Br)cc1C(=O)c1ccccc1	i	i	76.9	i	i	i
O=c1[nH]c(=O)n(Cc2ccccc2)c(O)c1/C=C1\C=Nc2ccccc21	i	i	83.0	i	i	i
O=C1NC(c2cccnc2)Nc2sc3c(c21)CCCC3 (configuration not stated)	i	i	i	31.2	i	i
Brc1ccc(CN2CCNCC2)s1	i	i	70.8	i	i	i
NC(=O)Nc1ccc(C(=O)OCC(=O)Nc2ccc(Cl)cc2C(=O)c2ccccc2)cc1	i	i	76.5	i	i	i
S=P(Nn1cnnc1)(c1ccc(Br)cc1)c1ccc(Br)cc1	i	i	i	29.2	i	i
O=C(NC1(C(F)(F)F)Oc2ccc(Cl)cc2O1)N1CCC2(CC1)OCCO2 (configuration not stated)	i	i	i	97.6	i	i
Cc1cccc(N2C(=O)NC(=O)/C(=C/c3cc4c(cc3[N+](=O)[O-])OCO4)C2=O)c1	i	i	i	i	i	i
CC1(C)C2SCC(=O)N2CCN1CC(=O)NN (configuration not stated)	i	i	84.0	i	i	i
CC(Cc1ccc(OCC(=O)O)cc1)NCC(O)c1cccc(Cl)c1 (configuration not stated)	nt	nt	i	nt	nt	nt
N/C(=N\N=C/c1ccc(-c2ccc(O)c(C(=O)O)c2)o1)N[N+](=O)[O-]	i	i	i	31.5	i	i
O=C1NC(=S)N(c2ccccc2F)C(=O)/C1=C\c1cccs1	i	i	83.5	i	i	i
Cc1ccc2c(c1)CC1(CN2C)C(=O)NC(=O)N(CCc2ccccc2)C1=O (configuration not stated)	i	i	91.4	i	i	i
CCN1C[C@]2(C)CC[C@H](O)[C@@]34C5C[C@@H]6[C@@H](OC)C[C@@](O)(C5[C@H]6O)[C@@H](CC23)C14 (some centres not stated)	nt	nt	i	nt	nt	nt
CP(=O)(O)C1=CCNCC1	nt	nt	i	nt	nt	nt
N#C[C@H](O[C@@H]1O[C@H](CO[C@@H]2O[C@H](CO)[C@@H](O)[C@H](O)[C@H]2O)[C@@H](O)[C@H](O)[C@H]1O)c1ccccc1	nt	i	nt	nt	nt	i
Cc1ccc(CN2C(=O)NC(=O)C3(Cc4c(nc5ccccn5c4=O)N4CCCCCC43)C2=O)cc1 (configuration not stated)	i	i	86.3	i	i	i
CCOc1cccc(=NC2CCCCC2)c2c(C)n(C)c(C)c12	i	i	78.7	i	i	i
CCCCn1c(NC(=O)c2ccc(Br)o2)c(C(=O)OCC)c2nc3ccccc3nc21	i	61.6	i	i	16.7	i
CN1C[C@@H](CS(=O)(=O)N(C)C)C[C@@H]2c3cccc4c3c(cn4C)C[C@H]21	nt	nt	i	nt	nt	nt
CCCC(C)C1C(C#N)=C(N)Oc2c1c(=O)oc1ccccc21 (configuration not stated)	i	i	76.4	i	i	i
CCOC(=O)c1c(N)n(CCN2CCCCC2)c2nc3ccccc3nc12	i	i	i	i	i	i
